High-throughput results as filed in PubChem BioAssay.
Jurkat NFkB inh = lowers PMA/ionomycin-induced NF-kB signal in Jurkat cells. AID 435003. PMA/ionomycin-induced NF-kB luciferase reporter, luminescence. 330,000 compounds, 0.53% hits. inhibition, % at 4 µM; in the data active means inhibition above about 50%
CHOP UPR activ = apoptotic UPR (CHOP) activation. CHO-CHOP luciferase reporter, luminescence; percent of tunicamycin response over DMSO baseline. activation, % at 10 µM. 330,000 compounds, 0.34% hits. AID 449763;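 active means at 10 µM dose, activation of 40% or more, normalized to positive control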
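System: CHO CHOP reporter cells. Amount: 500 cells per well. Buffer or medium: F12 medium, 10% FBS. Compound dosing: one dose, 10 µM in 0.5% DMSO. Incubation: 6 h compound exposure at 37 °C after overnight seeding. Technique: Steady-Glo luciferase luminescence. Benchmarks: tunicamycin and DMSO controls.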
CHOP inhibitor = blocks CHOP induction under ER stress; inhibition, % at 10 µM; 220,000 compounds, 3.8% hits; CHO-K1 CHOP-promoter luciferase, tunicamycin-induced, 15-18 h; AID 2732;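 active means compounds that reduced the stress-induced luciferase reporter signal by more than about 70% of percent inhibition, limit read from the data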
697 NFkB inh = inhibitors of the PMA/ionomycin-induced NF-kB reporter in 697 B cells; 697 B-cell NF-kB luciferase reporter, 16 h; inhibition, % at 4 µM; 330,000 compounds, 0.33% hits; in the data active means inhibition above about 35%
UPR XBP1 act = activators of adaptive arm of unfolded protein response (XBP1); activation, % at 20 µM; AID 463104; CHO-XBP1 luciferase reporter, IRE1-XBP1 UPR activation, luminescence; percent of tunicamycin response, DMSO as zero; 330,000 compounds, 0.33% hits;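 active means versus positive control, 20 µM dose yields 30% or more activation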
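Assay system: CHO-XBP1 luciferase reporter cells; Schedule: 6 h treatment, 37 °C; Detection: glow luminescence from Steady-Glo reagent; Benchmarks: high control tunicamycin 10 µg/mL final, low control DMSO vehicle only.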
Hits are given with their value; – = inactive; · = no result given. This is one part of a sample in which hits are shown more often than they occur.

SMILES	Jurkat NFkB inh	CHOP UPR activ	CHOP inhibitor	697 NFkB inh	UPR XBP1 act
Cc1ccc(Cl)cc1N1CCN(C(=O)c2cc3c(=O)n(C)c4ccccc4c3n2C)CC1	–	–	88	–	–
CN1C2CCC1CC(NC(=O)c1nn(C)c3ccccc13)C2 (stereo not given)	·	·	–	·	·
CCCCOC(=O)Cn1c(=O)n(CC(=O)OCCCC)c2ccccc21	–	–	–	–	–
CC1CCc2sc(C(=O)N(C)CC(=O)Nc3ccc(N4CCOCC4)cc3)cc2C1 (stereo not given)	–	–	·	–	–
CC(=O)NC1=NN(C(C)=O)C(c2ccccn2)S1 (stereo not given)	–	–	–	–	–
Cc1ccc(NC(=O)Cn2c(O)c(N=NC(=O)c3cc([N+](=O)[O-])ccc3O)c3ccccc32)cc1	–	–	–	–	–
C/C(=N\NC(=O)COc1ccc(C(C)(C)C)cc1)c1cc2ccccc2o1	–	–	74	–	–
CN(Cc1ccccc1)S(=O)(=O)c1ccc2[nH]c(=O)ccc2c1	–	–	·	–	–
COc1ccccc1-c1nc(-c2ccc(Br)cc2)no1	–	–	–	–	–
COCCn1c(=NC(=O)c2cc(Cl)sc2Cl)sc2cc(S(N)(=O)=O)ccc21	–	–	81.4	–	–
CCOc1ccccc1NC(=O)Cn1cnc2c(cnn2-c2ccc(C)c(C)c2)c1=O	–	–	–	–	–
COc1ccccc1NC(=O)C1=C(C)NC(=O)NC1c1cc(C)cs1 (stereo not given)	–	–	–	–	–
CCOC(=O)C(=Cc1cc(=O)c(OC)co1)C(=O)OCC	·	·	109	·	·
CCCCCCC1CCC(c2nc(-c3ccncc3)no2)CC1 (stereo not given)	–	–	–	–	–
CC(=O)c1cccc(NS(=O)(=O)c2ccc(N/C=C\C(=O)c3ccc(F)cc3)cc2)c1	–	–	84	–	–
COc1ccccc1C(CNC(=O)c1ccc(S(=O)(=O)N2CCCCC2)cc1)N(C)C (stereo not given)	–	–	·	–	–
COCCn1c(C)cc(/C=C2/NC(=O)N(c3cccc(Cl)c3)C2=O)c1C	–	–	71	–	–
CCOC(=O)CSc1c(-c2ccc(Cl)cc2)[nH]c2ccccc12	–	–	87.7	–	–
CC1Cc2ccccc2N1c1ncnc(N)c1[N+](=O)[O-] (stereo not given)	–	–	71.9	–	–
O=C(N/N=C/c1ccc(Br)s1)c1cccs1	–	–	–	–	–
O=C(Nc1ccc(Cl)cc1)OCc1cn(-c2ccc(Cl)cc2)nn1	–	–	73	–	–
Cc1ccc(C)c(C(=O)CCC(=O)NCc2ccc(Cl)cc2)c1	–	–	–	–	–
COc1ccc(/C=C2\SC(=O)N(CC(=O)NNC(=O)c3ccccc3O)C2=O)cc1	–	–	78	–	–
O=C(Nc1cc(F)cc(F)c1)c1sc(Cl)nc1-c1ccccc1	–	–	75.3	–	–
O=C1NC(=O)/C(=C\c2ccc(OCc3cccc([N+](=O)[O-])c3)cc2)N1	–	–	76	–	–
SMILES	Jurkat NFkB inh	CHOP UPR activ	CHOP inhibitor	697 NFkB inh	UPR XBP1 act
COc1ccc(C=O)cc1COc1c(F)c(F)cc(F)c1F	–	–	–	–	–
CCOC(=O)Cc1csc(NC(=O)NC2(C(F)(F)F)Oc3ccccc3O2)n1	–	–	92	–	–
O=C(CCSc1nc(-c2ccco2)cc(C(F)(F)F)n1)N1CCN(c2ccccn2)CC1	–	–	88.3	–	–
O=C(CSc1ccc2nnc(-c3ccccn3)n2n1)Nc1cccc(F)c1	–	–	·	–	–
COC(=O)n1c(=S)oc2cc(Cl)ccc21	–	–	90	–	–
CSc1ncc(Cl)c(C(=O)Nc2nnc(SC/C=C/c3ccccc3)s2)n1	–	–	–	–	–
Cc1ccc2nc(-c3ccc(N)cc3)sc2c1	–	–	78.1	–	–
Cc1ccc(C)c(NC(=O)c2ccccc2O)c1	–	–	77	–	–
COC(=O)C(Cc1ccccc1)NC(=O)COc1ccc(C(C)(C)C)cc1 (stereo not given)	–	–	93	–	–
Cc1ccc(N=C2SCCCN2C(=O)c2ccco2)cc1Cl	–	–	80	–	–
CCN1CCN(C(c2cccs2)C(C)NC(=S)Nc2cccc(C)c2C)CC1 (stereo not given)	–	–	–	–	–
CSCCC(C(=O)N(C)CC(=O)Nc1cccc(F)c1)N1C(=O)c2ccccc2C1=O (stereo not given)	–	–	·	–	–
O=C(NCc1ccc2[nH]c3c(c2c1)CCCC3)c1ccc(S(=O)(=O)N2CCCC2)cc1	–	–	77.1	–	–
COc1ccc2nc(C)cc(SCC(=O)N/N=C/c3ccco3)c2c1	–	–	·	–	–
CC1CN/C(=C\C(=O)c2ccccc2)C(=O)N1 (stereo not given)	–	–	–	–	–
CC(C)Oc1ccc(CCC(=O)N/N=C/c2ccc3c(c2)OCO3)cc1	–	–	·	–	–
Nc1nc(Cl)nc2c1ncn2[C@@H]1O[C@H](COP(=O)(O)OP(=O)(O)OP(=O)(O)O)[C@H](O)C1O (stereo not given in full)	·	·	–	·	·
COc1ccc(NC(=O)COC(=O)c2cc(SC)ccc2Cl)c(OC)c1	–	–	–	–	–
O=C(O)c1nn(CC(=O)N(C2CCCCC2)C2CCCCC2)c(=O)c2ccccc12	–	–	93	–	–
CCOC(=O)C1CCCN(Cc2ccc(-c3ccccc3)cc2)C1 (stereo not given)	–	–	·	–	–
Fc1cccc(Cc2noc(CN3CCCCC3c3ccccn3)n2)c1 (stereo not given)	–	–	–	–	–
O=C1/C(=C/N(C(=O)c2ccco2)c2ccc(Br)cc2)Sc2ccccc21	–	–	90.1	–	–
O=C1NN(c2ccccc2)C(=O)/C1=C/c1ccc(-c2ccc(Cl)c(C(=O)O)c2)o1	·	·	–	·	·
COc1cc(/C=C(/C#N)C(=O)Nc2ccccc2)c(Br)cc1OCc1ccc(C(=O)O)cc1	–	–	80	–	–
CCOc1ccc(NC(=O)c2cn(CC(C)C)c(=O)c3c2c2ccccc2n3C)cc1	–	–	90	–	–
SMILES	Jurkat NFkB inh	CHOP UPR activ	CHOP inhibitor	697 NFkB inh	UPR XBP1 act
O=C(Nc1cccnc1)/C(N=Nc1c(Cl)cccc1Cl)=C(\O)c1ccccc1	–	–	–	–	–
Cc1cccnc1NC(=O)c1c(O)c2cccc3c2n(c1=O)CCC3	–	–	80	–	–
O=C(CCN1CCN(Cc2ccccc2)CC1)Nc1ccc(OCc2ccccc2)cc1	–	–	70	–	–
O=C(Cn1c(=O)sc2ccccc21)NCc1ccccn1	–	–	75	–	–
Cc1cc(NC(=S)NC(=O)CC(C)C)ccc1Br	–	–	83	–	–
CCOc1ccccc1NC(=O)COC(=O)c1cc(C(=O)OC)cc([N+](=O)[O-])c1	–	–	–	–	–
Cc1ccc(C)c(S(=O)(=O)N/N=C/c2cccnc2)c1	–	–	72	–	–
